ChEMBL document CHEMBL4325893, “Synthesis and antibacterial profiles of targeted triclosan derivatives” (2019)
Converted amounts (≈) assume the structure as drawn.

How the values were obtained:
Staphylococcus aureus [1] = assay: Antibacterial activity against Staphylococcus aureus ATCC 6538 after 18 hrs; format: functional; conditions: ATCC 6538, 18 h
Outline: (§1)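 Broth microdilution in Nutrient Broth No. 2; stocks in ethanol diluted to 0.01–128 µg/ml (triclosan) or 0.25–256 µg/ml (glycosides). Overnight 37 °C NB2 cultures diluted 1 in 10^4 in saline and added to the dilutions. Incubation at 37 °C with agitation, OD read every 15 min; MIC is the lowest concentration preventing any OD rise after 18 h.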

Staphylococcus aureus [2] = assay: Antibacterial activity against Staphylococcus aureus ATCC 6538P after 18 hrs; format: functional; outline: as §1
Staphylococcus aureus [3] = assay: Antibacterial activity against Staphylococcus aureus ATCC 9144 after 18 hrs; format: functional; conditions: ATCC 9144, 18 h; outline: as §1
Staphylococcus aureus [4] = assay: Antibacterial activity against Staphylococcus aureus ATCC 25923 after 18 hrs; format: functional; conditions: ATCC 25923, 18 h; outline: as §1
Staphylococcus aureus [5] = assay: Antibacterial activity against Staphylococcus aureus ATCC 29213 after 18 hrs; format: functional; conditions: ATCC 29213, 18 h; outline: as §1
Staphylococcus aureus [6] = assay: Antibacterial activity against Staphylococcus aureus NCTC 13758 after 18 hrs; format: functional; conditions: NCTC 13758, 18 h; outline: as §1
Staphylococcus aureus [7] = assay: Antibacterial activity against Staphylococcus aureus OCC 104 after 18 hrs; format: functional; conditions: OCC 104, 18 h; outline: as §1
Staphylococcus aureus [8] = assay: Antibacterial activity against Staphylococcus aureus OCC 106 after 18 hrs; format: functional; conditions: OCC 106, 18 h; outline: as §1
[9] = test system: Staphylococcus epidermidis; assay: Antibacterial activity against Staphylococcus epidermidis 155 after 18 hrs; format: functional; conditions: Staphylococcus epidermidis, 155, 18 h; outline: as §1
[10] = test system: Staphylococcus epidermidis; assay: Antibacterial activity against Staphylococcus epidermidis ATCC 12228 after 18 hrs; format: functional; conditions: ATCC 12228, 18 h; outline: as §1
[11] = test system: Staphylococcus epidermidis; assay: Antibacterial activity against Staphylococcus epidermidis ATCC 14990 after 18 hrs; format: functional; conditions: ATCC 14990, 18 h; outline: as §1
[12] = test system: Staphylococcus haemolyticus; assay: Antibacterial activity against Staphylococcus haemolyticus OCC 2223 after 18 hrs; format: functional; conditions: OCC 2223, 18 h
Outline: (§2)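 Broth microdilution in Nutrient Broth No. 2. Ethanol stocks were diluted in broth to 0.01–128 µg/ml for triclosan and 0.25–256 µg/ml for glycosides. Overnight 37°C NB2 cultures were diluted 1 in 10^4 in saline and added to the wells. Plates were incubated at 37°C with OD read every 15 min after agitation. MIC was the lowest concentration giving no OD increase at 18 h.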

[13] = test system: Staphylococcus saprophyticus; assay: Antibacterial activity against Staphylococcus saprophyticus ATCC 15305 after 18 hrs; format: functional; conditions: ATCC 15305, 18 h; outline: as §2
Streptococcus agalactiae = assay: Antibacterial activity against Streptococcus agalactiae OCC 182 after 18 hrs; format: functional; conditions: OCC 182, 18 h; outline: as §2
Streptococcus pneumoniae [14] = assay: Antibacterial activity against Streptococcus pneumoniae 6305 after 18 hrs; format: functional; conditions: Streptococcus pneumoniae, 6305, 18 h; outline: as §2
Streptococcus pneumoniae [15] = assay: Antibacterial activity against Streptococcus pneumoniae ATCC 49619 after 18 hrs; format: functional; conditions: ATCC 49619, 18 h; outline: as §2
Streptococcus pyogenes = assay: Antibacterial activity against Streptococcus pyogenes ATCC 19615 after 18 hrs; format: functional; conditions: ATCC 19615, 18 h; outline: as §2
Streptococcus viridans = assay: Antibacterial activity against Streptococcus viridans OCC 234 after 18 hrs; format: functional; conditions: OCC 234, 18 h; outline: as §2
[16] = test system: Salmonella enterica subsp. enterica serovar Abony; assay: Antibacterial activity against Salmonella enterica subspecies enterica serotype Abony NCTC 6017 after 18 hrs; format: functional; conditions: NCTC 6017, 18 h; outline: as §1
[17] = Antibacterial activity against Salmonella enterica subspecies enterica serotype Arizonae OCC 706 after 18 hrs; format: functional, Salmonella enterica subsp. enterica serovar Arizonae; conditions: OCC 706, 18 h; outline: as §1
[18] = Antibacterial activity against Salmonella enterica subspecies enterica serotype Dublin OCC 627 after 18 hrs; format: functional, Salmonella enterica subsp. enterica serovar Dublin; conditions: OCC 627, 18 h; outline: as §1
Salmonella enteritidis = assay: Antibacterial activity against Salmonella enterica subspecies enterica serotype Enteritidis 13076 after 18 hrs; format: functional, Salmonella enterica subsp. enterica serovar Enteritidis; conditions: Salmonella enterica, 13076, 18 h; outline: as §1
[19] = Antibacterial activity against Salmonella enterica subspecies enterica serotype Indiana OCC 597 after 18 hrs; format: functional, Salmonella enterica subsp. enterica serovar Indiana; conditions: OCC 597, 18 h; outline: as §1
[20] = Antibacterial activity against Salmonella enterica subspecies enterica serotype Infantis OCC 2133 after 18 hrs; format: functional, Salmonella enterica subsp. enterica serovar Infantis; conditions: OCC 2133, 18 h; outline: as §1
[21] = Antibacterial activity against Salmonella enterica subspecies enterica serotype Nottingham NCTC 7832 after 18 hrs; format: functional, Salmonella enterica subsp. enterica serovar Nottingham; conditions: NCTC 7832, 18 h; outline: as §1
[22] = Antibacterial activity against Salmonella enterica subspecies enterica serotype Poona NCTC 4840 after 18 hrs; format: functional, Salmonella enterica subsp. enterica serovar Poona; conditions: NCTC 4840, 18 h; outline: as §1
[23] = Antibacterial activity against Salmonella enterica subspecies enterica serotype Pullorum OCC 273 after 18 hrs; format: functional, Salmonella enterica subsp. enterica serovar Pullorum; conditions: OCC 273, 18 h; outline: as §1
Salmonella typhimurium = assay: Antibacterial activity against Salmonella enterica subspecies enterica serotype typhimurium ATCC 14028 after 18 hrs; format: functional, Salmonella enterica subsp. enterica serovar Typhimurium; conditions: ATCC 14028, 18 h; outline: as §1
[24] = Antibacterial activity against Salmonella enterica subspecies enterica serotype Virchow NCTC 5742 after 18 hrs; format: functional, Salmonella enterica subsp. enterica serovar Virchow; conditions: NCTC 5742, 18 h; outline: as §1

OC[C@H]1O[C@H](Oc2cc(Cl)ccc2Oc2ccc(Cl)cc2Cl)[C@H](O)[C@@H](O)[C@H]1O
MIC (Staphylococcus aureus [1]): 8 to 16 µg/mL (≈ 17.7 to 35.4 µM)
MIC (Staphylococcus aureus [2]): 8 to 16 µg/mL (≈ 17.7 to 35.4 µM)
MIC (Staphylococcus aureus [3]): 8 to 16 µg/mL (≈ 17.7 to 35.4 µM)
MIC (Staphylococcus aureus [4]): 8 to 16 µg/mL (≈ 17.7 to 35.4 µM)
MIC (Staphylococcus aureus [5]): 8 to 16 µg/mL (≈ 17.7 to 35.4 µM)
MIC (Staphylococcus aureus [6]): 8 to 16 µg/mL (≈ 17.7 to 35.4 µM)
MIC (Staphylococcus aureus [7]): 8 to 16 µg/mL (≈ 17.7 to 35.4 µM)
MIC (Staphylococcus aureus [8]): 8 to 16 µg/mL (≈ 17.7 to 35.4 µM)
MIC [9]: 8 to 32 µg/mL (≈ 17.7 to 70.8 µM)
MIC [10]: 8 to 32 µg/mL (≈ 17.7 to 70.8 µM)
MIC [11]: 8 to 32 µg/mL (≈ 17.7 to 70.8 µM)
MIC [12]: 16 µg/mL (≈ 35.4 µM)
MIC [13]: 64 µg/mL (≈ 142 µM)
MIC (Streptococcus agalactiae): > 256 µg/mL
MIC (Streptococcus pneumoniae [14]): 128 µg/mL (≈ 283 µM)
MIC (Streptococcus pneumoniae [15]): 128 µg/mL (≈ 283 µM)
MIC (Streptococcus pyogenes): 256 µg/mL (≈ 567 µM)
MIC (Streptococcus viridans): > 256 µg/mL
MIC [16]: 32 to 64 µg/mL (≈ 70.8 to 142 µM)
MIC [17]: 32 to 64 µg/mL (≈ 70.8 to 142 µM)
MIC [18]: 32 to 64 µg/mL (≈ 70.8 to 142 µM)
MIC (Salmonella enteritidis): 32 to 64 µg/mL (≈ 70.8 to 142 µM)
MIC [19]: 32 to 64 µg/mL (≈ 70.8 to 142 µM)
MIC [20]: 32 to 64 µg/mL (≈ 70.8 to 142 µM)
MIC [21]: 32 to 64 µg/mL (≈ 70.8 to 142 µM)
MIC [22]: 32 to 64 µg/mL (≈ 70.8 to 142 µM)
MIC [23]: 32 to 64 µg/mL (≈ 70.8 to 142 µM)
MIC (Salmonella typhimurium): 32 to 64 µg/mL (≈ 70.8 to 142 µM)
MIC [24]: 32 to 64 µg/mL (≈ 70.8 to 142 µM)
